Read-outs that look alike come from different tables or passages of the source. Each block holds one molecule with its values, some of them ahead of it.
Experiments:
FPR2 [1] = target: T1, FPR2 (Homo sapiens, UniProt P25090); assay: Ca2+ mobilization in FPR2-transfected HL60 cells; type: cell-based
T1 sequence (P25090 1-351): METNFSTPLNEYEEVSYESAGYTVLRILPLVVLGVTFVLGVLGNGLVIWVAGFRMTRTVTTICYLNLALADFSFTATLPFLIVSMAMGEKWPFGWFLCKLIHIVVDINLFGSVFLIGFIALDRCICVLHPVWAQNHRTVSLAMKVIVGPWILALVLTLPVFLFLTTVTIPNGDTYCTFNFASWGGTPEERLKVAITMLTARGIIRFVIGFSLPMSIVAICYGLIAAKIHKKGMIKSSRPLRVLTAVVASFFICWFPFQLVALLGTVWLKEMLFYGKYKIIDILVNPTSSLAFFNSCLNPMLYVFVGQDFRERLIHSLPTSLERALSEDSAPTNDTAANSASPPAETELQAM

FPR1 [2] = target: T2, FPR1 (Homo sapiens, UniProt P21462); assay: Ca2+ mobilization in FPR1-transfected HL60 cells; type: cell-based
T2 sequence (P21462 1-350): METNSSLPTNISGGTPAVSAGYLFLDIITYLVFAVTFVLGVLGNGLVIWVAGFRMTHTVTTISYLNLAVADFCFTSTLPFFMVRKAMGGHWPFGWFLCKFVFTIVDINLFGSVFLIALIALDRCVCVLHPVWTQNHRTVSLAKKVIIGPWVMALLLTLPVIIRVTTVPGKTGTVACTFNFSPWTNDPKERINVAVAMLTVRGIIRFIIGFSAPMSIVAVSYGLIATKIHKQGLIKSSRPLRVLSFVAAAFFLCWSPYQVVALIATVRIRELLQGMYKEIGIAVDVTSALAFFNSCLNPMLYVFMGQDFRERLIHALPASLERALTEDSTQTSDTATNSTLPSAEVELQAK

FPR3 = details: read-out: FPR3 EC50; EC10; cited from earlier work
[3] = system: CFA-induced rheumatoid arthritis in rats; assay: Paw pressure test in CFA-induced rheumatoid arthritis; type: in vivo, rat
FPR1 [4] = target: T2, FPR1; details: read-out: FPR1 EC50; EC10; cited from earlier work
[5] = system: CFA-induced rheumatoid arthritis in rats; assay: Incapacitance test in CFA-induced rheumatoid arthritis; type: in vivo, rat; details: for Δ Weight (incapacitance test): day 14 after CFA
FPR2 [6] = target: T1, FPR2; details: read-out: FPR2 EC50; EC10; cited from earlier work
[7] = system: collagen-induced arthritis and antigen-induced arthritis; details: 30 mg/kg i.p., mice, both models; cited from earlier work
human neutrophils [8] = assay: Desensitization of human neutrophil chemotaxis toward WKYMVm; type: cell-based; details: 0.5 h, read-out: Chemotaxis IC50
human neutrophils [9] = assay: Human neutrophil chemotaxis; type: cell-based; details: read-out: Chemotaxis EC50
How it was run: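 Neutrophils from healthy-donor blood purified by dextran sedimentation, Histopaque 1077 gradient and hypotonic red-cell lysis, then washed twice into Ca/Mg-free HBSS; preparations >95% pure by light microscopy and >98% viable by trypan blue.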

EC50 (FPR2 [1]): 310 ± 90 nM
EC50 (FPR1 [2]): 3900 ± 1200 nM
SMILES: COc1cccc(NC(=O)c2cc(C#N)c(=O)n(CC(=O)Nc3ccc(Br)cc3)c2C)c1 [Compound 9a, 1-[(4-Bromophenylcarbamoyl)methyl]-5-cyano-2-methyl-6-oxo-1,6-dihydro-pyridine-3-carboxylic acid (3-methoxyphenyl) amide]

SMILES: COc1cccc(Nc2c(C(C)=O)c(C)nn(CC(=O)Nc3ccc(Br)cc3)c2=O)c1 [EC10]
EC50 (FPR3): 210 nM
effect on pain threshold (paw pressure test) ([3]; 10 and 30 mg/kg p.o., between 15 and 60 min, similar efficacy as EC3): increased the pain threshold
EC50 (FPR1 [4]): 45 nM
Δ Weight (incapacitance test) ([5]; 10 and 30 mg/kg p.o., 15 to 60 min, CFA + vehicle 62.8 ± 3.1 g): 40.2 ± 1.1 g
EC50 (FPR2 [6]): 170 nM

EC50 (FPR2 [1]): 16400 ± 3300 nM
EC50 (FPR1 [2]): 7900 ± 1400 nM
SMILES: CCOC(=O)c1cc(C(=O)Nc2ccc(OC)cc2)c(=O)n(CC(=O)Nc2ccc(Br)cc2)c1C [Compound 6b, 1-[(4-Bromophenylcarbamoyl)methyl]-5-(4-methoxyphenylcarbamoyl)-2-methyl-6-oxo-1,6-dihydropyridine-3-carboxylic acid ethyl ester]

EC50 (FPR2 [1]): 4100 ± 1300 nM
EC50 (FPR1 [2]): 5500 ± 1600 nM
SMILES: CCCn1ccc(=O)n(CC(=O)Nc2ccc(Br)cc2)c1=O [Compound 11d, N-(4-Bromophenyl)-2-(2,6-dioxo-3-propyl-3,6-dihydropyrimidin-1(2H)-yl)acetamide]

SMILES: CC(C)c1c(NC(=O)Nc2ccc(Cl)cc2)c(=O)n(-c2ccccc2)n1C [Cpd43]
effect on arthritis disease severity [7]: significantly reduced disease severity

EC50 (human neutrophils [9]): 13 ± 1 nM
EC50 (FPR1 [2]; read-out: FPR1-HL60 EC50, Ca2+ mobilization, mean of three independent experiments, N.A. = no activity (efficacy < 20% and EC50 < 50 μM as printed)): 3000 nM
SMILES: CCOC(=O)c1cc(C#N)c(=O)n(CC(=O)Nc2ccc(Br)cc2)c1C [Compound 2d, 1-[(4-Bromophenylcarbamoyl)-methyl]-5-cyano-2-methyl-6-oxo-1,6-dihydropyridine-3-carboxylic acid ethyl ester]
IC50 (human neutrophils [8]): 8400 ± 1200 nM

preference for FPR2 versus FPR1 (FPR2 [1]; ratio of EC50 values): 10 fold
EC50 (human neutrophils [9]): 20 ± 4 nM
SMILES: COc1cccc(-c2cc(C#N)c(=O)n(CC(=O)Nc3ccc(Br)cc3)c2C)c1 [Compound 2a, N-(4-Bromophenyl)-2-[3-cyano-5-(3-methoxyphenyl)-6-methyl-2-oxopyridin-1(2H)-yl]acetamide]
effect on pain threshold (paw pressure test) ([3]; 10 mg/kg p.o., day 14 after CFA): effective between 30 and 60 min
pain threshold (paw pressure test) ([3]; 30 mg/kg p.o., day 14 after CFA, 15 to 45 min, CFA + vehicle 37.5 ± 1 g): 63.3 ± 2 g
IC50 (human neutrophils [8]): 6100 ± 1100 nM
effect on postural unbalance (incapacitance test) ([5]; 10 and 30 mg/kg p.o., between 15 and 60 min after administration): significantly reduced the postural unbalance

EC50 (FPR2 [1]): 440 ± 120 nM
EC50 (FPR1 [2]): 960 ± 390 nM
SMILES: COc1ccc(NC(=O)c2cc(C#N)c(=O)n(CC(=O)Nc3ccc(Br)cc3)c2C)cc1 [Compound 9b, 1-[(4-Bromophenylcarbamoyl)methyl]-5-cyano-2-methyl-6-oxo-1,6-dihydro-pyridine-3-carboxylic acid (4-methoxyphenyl) amide]

SMILES: CC(C)Cc1ccc(C(C)C(=O)O)cc1 (centres unmarked) [Ibuprofen, ibuprofen, reference compound]
Δ Weight (incapacitance test) ([5]; 100 mg kg−1 p.o., 15 to 30 min, CFA + vehicle 62.6 ± 2.5 g): 34.7 ± 6.1 g

EC50 (FPR2 [1]): 28900 ± 2700 nM
EC50 (FPR1 [2]): 400 ± 100 nM
preference for FPR1 (FPR1 [2]; FPR1 versus FPR2 EC50): about 72 fold
SMILES: CCOC(=O)c1cc(C(=O)Nc2cccc(OC)c2)c(=O)n(CC(=O)Nc2ccc(Br)cc2)c1C [Compound 6a, 1-[(4-Bromophenylcarbamoyl)methyl]-5-(3-methoxyphenylcarbamoyl)-2-methyl-6-oxo-1,6-dihydropyridine-3-carboxylic acid ethyl ester]

EC50 (FPR2 [1]): 480 ± 80 nM
EC50 (FPR1 [2]): 1000 ± 200 nM
SMILES: COc1ccc(-c2cc(C#N)c(=O)n(CC(=O)Nc3ccc(Br)cc3)c2C)cc1 [Compound 2b, N-(4-Bromophenyl)-2-[3-cyano-5-(4-methoxyphenyl)-6-methyl-2-oxopyridin-1(2H)-yl]acetamide]

EC50 (FPR2 [1]): 600 ± 200 nM
EC50 (human neutrophils [9]): 60 ± 15 nM
EC50 (FPR1 [2]): 33200 ± 4900 nM
SMILES: COc1ccc(-c2cc(C#N)c(=O)n(CC(=O)Nc3ccc(Br)cc3)c2C)cc1OC [Compound 2c, N-(4-Bromophenyl)-2-[3-cyano-5-(3,4-dimethoxyphenyl)-6-methyl-2-oxopyridin-1(2H)-yl]acetamide]
IC50 (human neutrophils [8]): 18800 ± 3200 nM

EC50 (FPR2 [1]): 1800 ± 210 nM
EC50 (FPR1 [2]): 1400 ± 400 nM
SMILES: COc1cccc(NC(=O)c2cc(-c3ccncc3)c(C)n(CC(=O)Nc3ccc(Br)cc3)c2=O)c1 [Compound 6c, 1-[(4-Bromophenylcarbamoyl)methyl]-2-methyl-6-oxo-1,6-dihydro-[3,4′]bipyridinyl-5-carboxylic acid (3-methoxyphenyl) amide]
